# Screening data from PubChem BioAssay.
# This is a sample that favours compounds with a hit; in the whole collection about 1.8% have one here.
# CHRM4 agonist – human M4 muscarinic receptor agonists, primary screen, CHO-K1 cells, Fluo-8 calcium fluorescence. CHO-K1 hM4/Gqi5; vehicle 0%, full acetylcholine response 100%. activation, % at 3 µM. actives 0.14% (n = 360,000). AID 624127, 2012;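 active = activation above the run mean over all test wells plus 3 SD, cut at about 32% in these data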;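 also: peak over basal fluorescence ratio per well then scaled between controls; 0% = DMSO wells and 100% = acetylcholine at EC100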
# M5 antag – human M5 muscarinic receptor antagonists, primary screen, CHO cells, Fluo-8 calcium fluorescence; inhibition, % at 3 µM; AID 624040, 2012; Muscarinic acetylcholine receptor M5 (Homo sapiens), P08912; CHO-hM5 cells, ACh EC80; actives 0.59% (n = 360,000);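 active = inhibition above a per-plate cutoff, the mean of that plate's test compounds plus 3 SD, cut at about 27% in these data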;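 also: 0% = acetylcholine EC80 with DMSO and 100% = DMSO without agonist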
# Target sequence (P08912 whole entry, looked up): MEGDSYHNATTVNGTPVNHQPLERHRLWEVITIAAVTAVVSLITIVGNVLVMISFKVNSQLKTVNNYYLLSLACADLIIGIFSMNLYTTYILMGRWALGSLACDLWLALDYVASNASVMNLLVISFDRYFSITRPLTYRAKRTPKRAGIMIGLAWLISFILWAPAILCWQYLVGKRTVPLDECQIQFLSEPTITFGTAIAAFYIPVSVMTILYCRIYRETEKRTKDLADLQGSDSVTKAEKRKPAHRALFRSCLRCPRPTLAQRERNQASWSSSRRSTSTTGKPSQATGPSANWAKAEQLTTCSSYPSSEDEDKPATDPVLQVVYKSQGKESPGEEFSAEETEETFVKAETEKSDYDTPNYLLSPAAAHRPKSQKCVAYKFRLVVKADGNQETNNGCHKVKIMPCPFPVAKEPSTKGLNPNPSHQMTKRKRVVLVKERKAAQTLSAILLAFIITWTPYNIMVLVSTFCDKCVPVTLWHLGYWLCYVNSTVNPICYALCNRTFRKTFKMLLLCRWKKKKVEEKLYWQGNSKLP
# M5 PAM – human M5 muscarinic receptor positive allosteric modulators, primary screen, CHO-K1 cells, Fluo-8 calcium fluorescence; activation, % at 3 µM; CHO-K1 hM5, ACh EC20 PAM; 0% = ACh EC20, 100% = ACh EC100; actives 0.3% (n = 360,000);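 active = activation above the run cutoff, the mean activation of all test compounds plus 3 SD, cut at about 18% in these data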
#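 System – CHO-K1 hM5 cells · Compound – 3 µM, single dose · Incubation – compound preincubation 140 s before EC20 acetylcholine addition · Technique – Fluo-8 calcium fluorescence · Measure – Max/basal fluorescence ratio as % of EC20–EC100 ACh window · Benchmarks – low control EC20 acetylcholine (0%), high control EC100 acetylcholine (100%) · Replication – singlicate, one well per test compound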
# M4 PAM – human M4 muscarinic receptor positive allosteric modulators, primary screen, CHO-K1 cells, Fluo-8 calcium fluorescence. AID 624126, 2012. actives 0.4% (n = 360,000). activation, % at 3 µM. CHO-K1 hM4/Gqi5, ACh EC20; 0% = ACh EC20, 100% = maximal ACh;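 active = activation above its plate's cutoff, the mean activation of sample wells plus 3 SD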
# M4 antag – human M4 muscarinic receptor antagonists, primary screen, CHO cells, Fluo-8 calcium fluorescence; CHO-hM4 cells, ACh EC80; inhibition, % at 3 µM; actives 0.73% (n = 360,000);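 active = inhibition above its plate's cutoff, the mean inhibition of sample wells plus 3 SD, cut at about 27% in these data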;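 also: 0% = acetylcholine EC80 with DMSO and 100% = DMSO without agonist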
# M5 ag – human M5 muscarinic receptor agonists, primary screen, CHO-K1 cells, Fluo-8 calcium fluorescence. Muscarinic acetylcholine receptor M5 (Homo sapiens), P08912. CHO-K1 hM5 cells; 0% DMSO wells, 100% maximal acetylcholine response. activation, % at 3 µM. actives 0.19% (n = 360,000). AID 624037, 2012;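 active = activation above the run's mean over test compounds plus 3 SD, cut at about 23% in these data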;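 also: signal is peak over basal fluorescence ratio across the kinetic read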
# * = called active by the depositor; ! = not active in a repeat.
SMILES,CHRM4 agonist,M5 antag,M5 PAM,M4 PAM,M4 antag,M5 ag
O=S(=O)(CCN1CCN(C(c2ccccc2)c2ccccc2)CC1)C(F)(F)F,1.5,44.8*,-22.1,-15.4,47.7*,-5.7
COc1ccc(CN(C(=O)CSc2nnc(-c3c[nH]c4ccccc34)o2)c2ccc(F)cc2)cc1OC,19.4,21.4,-26.2,-12.0,40.5*,4.7
CCc1nc2c(OCCOC)cccn2c1N(C)C(=O)c1ccco1,-0.7,-4.7,0.7,0.5,-4.2,-0.1
CCC1CCCCN1CCCNC(=O)CSc1nc2nc(C)c(Cc3ccccc3Cl)c(C)n2n1 (configuration not stated),0.7,15.1,-10.3,-10.3,31.4*,-10.8
CC1CCCN(CC(=O)N2c3ccccc3Sc3ccccc32)C1 (configuration not stated),-0.5,30.5*,-34.1,-22.3,32.7*,-13.8
Cc1ccc(S(=O)(=O)N2[C@H](CC(=O)c3ccc(F)cc3)OC[C@@H]2C)cc1,12.9,1.4,-6.1,6.2,-15.4,3.3
O=C(O)c1ccccc1C(=O)c1ccc(N2CCCC2)c([N+](=O)[O-])c1,0.9,-9.8,3.6,6.1,-6.0,-2.1
Cc1ccc(S(=O)(=O)NC(=O)C2(C)CCN2C(=O)C2(c3ccc(Cl)cc3)CCC2)nc1 (configuration not stated),0.2,-0.1,-3.2,8.4,-10.0,-1.4
O=C(c1cc(=O)[nH]c2ccccc12)N1CCN(S(=O)(=O)c2ccc(Cl)cc2)CC1,30.3,27.1*,-29.4,-6.4,9.6,3.9
CN(C)S(=O)(=O)c1ccc(-c2csc(N/N=C/c3ccc(O)cc3)n2)cc1,19.0,23.5,-13.7,-24.9,28.8*,-1.4
CCc1ccccc1NC(=O)c1ccc(CN2CCC(Cc3ccccc3)CC2)cc1,5.7,13.9,-25.7,-21.0,35.6*,-4.4
CCc1nc2ccc(C(=O)NCCCN3CCCC3=O)cn2c1N(CC)Cc1cccc(Br)c1,-0.5,17.8,-0.9,-6.3,4.2,-9.5
O=C(NCc1ccon1)C1CCC(=O)N(CCc2ccc(Cl)cc2)C1 (configuration not stated),1.2,-6.2,21.2*,16.3*,-8.8,-2.0
COC(=O)C[C@H]1CC[C@@H](NC(=O)Nc2ccc(C(F)(F)F)cc2)[C@@H](CO)O1,4.0,-3.1,-3.5,-0.5,-4.1,0.0
COCC(=O)N(Cc1cc2ccc(C)cc2[nH]c1=O)c1cccc(C)c1,0.2,-8.0,1.1,-4.7,-3.7,1.1
CC12CCC(/C(=C/NNc3ccc([N+](=O)[O-])cc3[N+](=O)[O-])C1=O)C2(C)C (configuration not stated),7.2,-0.6,-8.3,-6.3,-16.0,-0.5
CS(=O)(=O)N1Cc2cc(C(=O)NCC3CC3)nc(-c3cccc(-c4cccnc4)c3)c2[C@H]1CCO,0.3,8.1,11.2,7.2,-5.0,-2.9
N#Cc1c(C(F)(F)F)cc(-c2ccco2)nc1SCc1ccncc1,16.0,25.9,-5.4,-7.2,24.9,0.4
Cc1cccc(N2CCN(CC(=O)Nc3ccc(S(=O)(=O)N4CCOCC4)cc3)CC2)c1C,19.2,33.8*,-11.9,-6.7,5.9,3.2
COCc1c(C(=O)Nc2nnc(C3CC3)s2)oc2ccccc12,3.0,-2.0,-1.6,-0.1,-13.2,0.3
CCOP(=O)(OCC)C(Nc1ccccc1)c1cccnc1 (configuration not stated),0.7,-1.5,2.4,-2.1,-12.5,0.7
O=C(NCCc1cccs1)Nc1ccc2nc([C@@H]3O[C@H](CO)[C@@H](O)[C@H]3O)[nH]c2c1,1.2,-1.3,2.0,9.2,-16.1,0.0
COc1ccccc1OC(C)C(=O)Nc1nc(-c2ccc(S(=O)(=O)N3CCOCC3)cc2)cs1 (configuration not stated),5.0,17.5,-12.1,-9.7,6.0,-2.4
Cc1cccc(C)c1NC(=O)[C@@]1(CC(=O)O)CC(/C=C/c2ccccc2)=NO1,3.2,-3.7,0.9,14.0*,-23.4,-4.5
NS(=O)(=O)c1cccc(NC(=O)c2ccccc2NS(=O)(=O)c2ccc(F)cc2)c1,-0.6,-0.3,1.9,1.0,-2.9,-2.3
SMILES,CHRM4 agonist,M5 antag,M5 PAM,M4 PAM,M4 antag,M5 ag
CN1CCS/C1=C\C=C1/SC(=S)N(CC(=O)O)C1=O,25.8,11.7,-14.3,-0.9,8.3,48.6*
CCCCNC(=O)C[C@@H]1C[C@@]2(C(=O)OCC)CCCC=C2N(Cc2ccc3c(c2)OCO3)C1=O,1.0,-9.8,10.3,2.1,-5.7,0.7
COc1ccc(CC(NC(C)=O)C(=O)N2CCN(C(=O)N(C(C)C)C(C)C)CC2)cc1 (configuration not stated),2.5,-7.5,11.9,3.0,29.3*,0.9
Nc1nc(-c2ccc3c(c2)OCCO3)cs1,1.3,-2.2,2.9,2.3,-0.7,0.3
COC(=O)[C@@]12C[C@@H](CC(=O)NCc3ccc(OC)c(OC)c3)C(=O)N(Cc3cccc4ccccc34)C1=CCC(C)(C)C2,7.8,-0.9,-5.5,2.1,0.8,2.7
O=C(N1CCCC1)C12CCC3CC(CC(C3)C1)C2,0.4,-6.3,19.1*,8.3,-13.6,-7.8
O=C(NCc1ccccc1)c1cc(C2COCCN2C(=O)c2cccs2)on1 (configuration not stated),1.9,-1.3,-0.7,1.3,-4.6,0.8
O=C(NCc1ccccc1)C(=O)Nc1nc(C23CC4CC(CC(C4)C2)C3)cs1,-0.9,1.7,-3.7,-8.4,26.1,-0.1
O=C(CSc1ncccn1)N(Cc1cccnc1)C(CCc1ccccc1)c1nc2ccccc2[nH]1 (configuration not stated),7.9,4.0,-0.7,-8.8,9.5,-0.3
CCCS(=O)(=O)NC(=O)C1(C)CCN(C(=O)Cc2cccc(OC)c2)C1 (configuration not stated),0.3,-0.2,-1.1,4.1,-6.2,0.6
Cc1ccc(NC(=O)C2(C)Cc3ccccc3C(=O)O2)cc1 (configuration not stated),1.7,-10.0,16.3,24.8*,-4.9,3.1
CCc1ccc(C2C(C#N)=C(N)SC(N)=C2C#N)cc1,45.8*,0.3,-12.8,-13.0,0.6,15.8
CC1CCCC(C)N1C(=O)c1ccccc1Nc1ccc(SC(F)F)cc1 (configuration not stated),-1.5,-6.0,22.4*,-1.5,-7.3,-5.8
COc1ccc(N2CCN(C(=O)COC(=O)/C=C/c3ccc(C(F)(F)F)cc3)CC2)cc1,1.0,-11.6,7.9,-0.2,-2.2,-0.7
